# Measurements reported in publication PMC3415686 (Bioorganic & medicinal chemistry letters, 2012).
# What was measured:
# [1] = target: wt Bcr-Abl-Ba/F3 (Homo sapiens, UniProt P00519+P11274); test: Cellular antiproliferative activity on wt Bcr-Abl-Ba/F3; format: cell-based, murine; details: for antiproliferative activity against wild-type Bcr-Abl (in words): Ba/F3 cells transformed with Bcr-Abl
# Outline: (§1)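 Murine pre-B Ba/F3 cells transformed with the Bcr-Abl oncogene were used for cellular Bcr-Abl inhibition. Transformed cells grow without interleukin-3 (IL-3). Untransformed parental Ba/F3 cells proliferate only when IL-3 is present.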
# [2] = target: Bcr-Abl-T315I-Ba/F3 (Homo sapiens, UniProt P00519+P11274, T315I); test: Cellular antiproliferative activity on mutant Bcr-Abl-T315I-Ba/F3; format: cell-based, murine
# Outline: as §1
# [3] = tested on: wt-Ba/F3; test: Cytotoxicity on wt; format: cell-based, murine
# Outline: as §1
# [4] = Pharmacokinetics following oral and intravenous delivery; format: in vivo, rats; details: rat
# Outline: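 Rats were dosed with the test compound orally and intravenously; the oral dose was 2 mg/kg. Serum drug levels were followed to derive oral bioavailability (%F), half-life, Cmax and clearance.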
# [5] = tested on: panel of 353 kinases; test: KINOMEscan kinase selectivity profiling; format: binding; details: 10 μM
# Outline: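 KINOMEscan competition binding screen with the test compound at 10 μM against 353 kinases. Hits were kinases with an Ambit score below 10% of the DMSO control. S(10) is the number of kinases scoring below ten divided by the total number of kinases tested at that concentration.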
smiles,measurement,setting,value
Nc1nc2ccc(-c3cccc(C(=O)Nc4cccc(C(F)(F)F)c4)c3)nc2s1 [Compound 9a],antiproliferative activity against wild-type Bcr-Abl (in words),[1],did not display antiproliferative activity
same,antiproliferative activity against T315I-Bcr-Abl (in words),[2]; Ba/F3 cells transformed with T315I-Bcr-Abl,did not display antiproliferative activity
CCN1CCN(Cc2ccc(NC(=O)c3cccc(-c4ccc5nc(NC(=O)C6CC6)sc5n4)c3)cc2C(F)(F)F)CC1 [Compound 22],EC50,"[1]; read-out: Cellular antiproliferative activity (EC50, μM) Bcr-Abl (wt), wt Bcr-Abl-Ba/F3",0.098 µM
same,decrease in cytotoxicity against parental Ba/F3 cells relative to 11,[3]; relative to 11,3 fold
same,improvement in cellular antiproliferative activity relative to 11 against T315I-Bcr-Abl,[2]; relative to 11,~6 fold
same,AUC (%extrapolated),[4]; IV 1 mg/kg,35.3%
same,AUC (%extrapolated),[4]; PO 2 mg/kg,35%
same,Tmax,"[4]; serum, iv, 1 mg/kg",4.8 min
same,clearance,"[4]; serum, iv, 1 mg/kg",13 mL/min/kg
same,Tmax,"[4]; serum, po, 2 mg/kg",162 min
same,S(10) score (kinases inhibited below a score of ten / total kinases tested),[5],0.10
O=C(Nc1ccc(N2CCNCC2)c(C(F)(F)F)c1)c1cccc(-c2ccc3nc(NC(=O)C4CC4)sc3n2)c1 [Compound 24],loss of cellular activity relative to 22,"[1]; relative to 22, cell line not given",approximately 10 fold
Cc1cn(-c2cc(NC(=O)c3cccc(-c4ccc5nc(NC(=O)C6CC6)sc5n4)c3)cc(C(F)(F)F)c2)cn1 [Compound 26],AUC (%extrapolated),[4]; IV 1 mg/kg,8.7%
same,AUC (%extrapolated),[4]; PO 2 mg/kg,21%
same,Tmax,"[4]; serum, iv, 1 mg/kg",8.4 min
same,Tmax,"[4]; serum, po, 2 mg/kg",66 min
same,S(10) score (kinases inhibited below a score of ten / total kinases tested),[5],0.36
CCN1CCN(Cc2ccc(NC(=O)c3ccc(C)c(-c4ccc5nc(NC(=O)C6CC6)sc5n4)c3)cc2C(F)(F)F)CC1 [Compound 27],antiproliferative activity against wild-type Bcr-Abl (in words),[1],exceptionally potent
CCN1CCN(Cc2ccc(NC(=O)Nc3cccc(-c4ccc5nc(NC(=O)C6CC6)sc5n4)c3)cc2C(F)(F)F)CC1 [Compound 32],improved activity on wild-type Bcr-Abl (urea linkage),[1]; urea linkage in place of amide,5–10 fold
same,increased cytotoxicity towards parental Ba/F3 cells (urea linkage),[3]; urea linkage in place of amide,approximately 5 fold
same,improved activity on T315I Bcr-Abl (urea linkage),[2]; urea linkage in place of amide,5–10 fold
Cc1cn(-c2cc(NC(=O)Nc3cccc(-c4ccc5nc(NC(=O)C6CC6)sc5n4)c3)cc(C(F)(F)F)c2)cn1 [Compound 33],reduction in cellular activity against T315I-Bcr-Abl compared to 22,[2]; compared to 22,~4 fold
